Test [1] addresses GABA-A receptor; anion channel. Put plainly: Displacement of [3H]flumazenil from GABA-A receptor in bovine brain membranes. The format is cell membranes, Bos taurus. On the technique in general: In a radioligand displacement assay an active substance lowers the binding of a labelled ligand.
Test [2] concerns the target GABA A receptor alpha-5/beta-3/gamma-2 (Rattus norvegicus) (UniProt P18508+P19969+P63079). The test can be described thus: Inhibition of [3H]flumazenil binding to rat GABA-Aalpha5 receptor plus beta-3-gamma-2 at 10 uM in HEK293 cells. The format is cell-based.
The target of test [3] is GABA-A receptor; alpha-1/beta-2/gamma-2 (Rattus norvegicus, UniProt P18508+P62813+P63138). The test can be described thus: Displacement of [3H]flumazenil from rat GABA-Aalpha1 receptor plus beta-2-gamma-2 in HEK293 cells. The format is cell-based. An outline of the steps:
(§1)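 Membranes from HEK293 cells stably expressing rat GABA-A subtypes (37 °C, 5% CO2, DMEM/F-12 with 10% FBS). Cells harvested, homogenized in 10 mM potassium phosphate pH 7.4, centrifuged at 48 000g for 30 min at 4 °C, washed twice, resuspended in the same buffer plus 100 mM KCl. Incubated with 1-2 nM [3H]flumazenil for 1 h at 4 °C to equilibrium. Nonspecific binding defined with 10^-5 M diazepam.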

Test [4] deals with GABA A receptor alpha-2/beta-2/gamma-2 (Rattus norvegicus, UniProt P18508+P23576+P63138). The test can be described thus: Displacement of [3H]flumazenil from rat GABA-Aalpha2 receptor plus beta-2-gamma-2 in HEK293 cells. The format is cell-based. An outline of the steps:
as §1

For test [5], the target named is GABA A receptor alpha-5/beta-3/gamma-2 (Rattus norvegicus, UniProt P18508+P19969+P63079). Put plainly: Displacement of [3H]flumazenil from rat GABA-Aalpha5 receptor plus beta-3-gamma-2 in HEK293 cells. The format is cell-based. The gist of the method:
as §1

The target in test [6] is GABA A receptor alpha-2/beta-2/gamma-2 (Rattus norvegicus) (UniProt P18508+P23576+P63138). The test can be described thus: Inhibition of [3H]flumazenil binding to rat GABA-Aalpha2 receptor plus beta-2-gamma-2 at 10 uM in HEK293 cells. The format is cell-based.

Chain of GABA A receptor alpha-2/beta-2/gamma-2 (P18508 whole entry): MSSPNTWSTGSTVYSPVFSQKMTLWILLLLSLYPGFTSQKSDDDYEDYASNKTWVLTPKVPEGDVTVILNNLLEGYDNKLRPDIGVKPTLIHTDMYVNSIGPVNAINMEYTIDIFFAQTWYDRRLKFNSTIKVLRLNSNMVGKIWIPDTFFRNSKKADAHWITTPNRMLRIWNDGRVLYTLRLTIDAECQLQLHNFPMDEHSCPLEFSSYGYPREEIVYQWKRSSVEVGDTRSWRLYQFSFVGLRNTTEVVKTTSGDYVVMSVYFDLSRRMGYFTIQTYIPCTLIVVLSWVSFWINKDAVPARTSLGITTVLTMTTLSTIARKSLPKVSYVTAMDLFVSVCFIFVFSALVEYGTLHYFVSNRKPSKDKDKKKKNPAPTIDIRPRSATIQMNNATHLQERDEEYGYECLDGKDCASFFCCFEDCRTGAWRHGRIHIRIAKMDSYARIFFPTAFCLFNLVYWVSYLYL
Chain of GABA A receptor alpha-2/beta-2/gamma-2 (P23576 whole entry): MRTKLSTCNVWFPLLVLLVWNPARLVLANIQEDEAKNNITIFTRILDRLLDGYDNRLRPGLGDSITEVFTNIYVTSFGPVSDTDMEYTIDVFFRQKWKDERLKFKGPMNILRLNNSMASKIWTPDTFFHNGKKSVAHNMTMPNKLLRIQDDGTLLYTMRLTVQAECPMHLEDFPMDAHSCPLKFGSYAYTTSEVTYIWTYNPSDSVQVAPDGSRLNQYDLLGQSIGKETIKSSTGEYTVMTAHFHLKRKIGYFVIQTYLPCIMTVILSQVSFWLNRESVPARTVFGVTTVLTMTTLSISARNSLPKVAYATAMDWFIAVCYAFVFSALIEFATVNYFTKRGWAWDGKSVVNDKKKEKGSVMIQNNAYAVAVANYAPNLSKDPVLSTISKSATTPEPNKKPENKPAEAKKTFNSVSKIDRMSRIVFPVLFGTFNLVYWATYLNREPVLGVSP
Chain of GABA A receptor alpha-2/beta-2/gamma-2 (P63138 whole entry): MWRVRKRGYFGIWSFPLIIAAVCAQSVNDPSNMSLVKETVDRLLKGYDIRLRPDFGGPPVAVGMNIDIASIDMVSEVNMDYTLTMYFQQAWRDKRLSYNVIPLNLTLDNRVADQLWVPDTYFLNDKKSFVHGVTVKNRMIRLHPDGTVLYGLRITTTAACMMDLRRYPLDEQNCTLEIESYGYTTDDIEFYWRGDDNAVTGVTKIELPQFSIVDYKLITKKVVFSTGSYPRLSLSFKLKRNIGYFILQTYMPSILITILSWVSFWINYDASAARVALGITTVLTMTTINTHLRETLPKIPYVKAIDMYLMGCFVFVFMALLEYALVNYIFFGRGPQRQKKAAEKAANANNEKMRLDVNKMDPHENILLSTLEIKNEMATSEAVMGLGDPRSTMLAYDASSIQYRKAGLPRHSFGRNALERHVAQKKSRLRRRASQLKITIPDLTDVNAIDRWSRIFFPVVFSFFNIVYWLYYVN
Chain of GABA-A receptor; alpha-1/beta-2/gamma-2 (P18508 whole entry): as the sequence (P18508 whole entry) above
Chain of GABA-A receptor; alpha-1/beta-2/gamma-2 (P62813 whole entry): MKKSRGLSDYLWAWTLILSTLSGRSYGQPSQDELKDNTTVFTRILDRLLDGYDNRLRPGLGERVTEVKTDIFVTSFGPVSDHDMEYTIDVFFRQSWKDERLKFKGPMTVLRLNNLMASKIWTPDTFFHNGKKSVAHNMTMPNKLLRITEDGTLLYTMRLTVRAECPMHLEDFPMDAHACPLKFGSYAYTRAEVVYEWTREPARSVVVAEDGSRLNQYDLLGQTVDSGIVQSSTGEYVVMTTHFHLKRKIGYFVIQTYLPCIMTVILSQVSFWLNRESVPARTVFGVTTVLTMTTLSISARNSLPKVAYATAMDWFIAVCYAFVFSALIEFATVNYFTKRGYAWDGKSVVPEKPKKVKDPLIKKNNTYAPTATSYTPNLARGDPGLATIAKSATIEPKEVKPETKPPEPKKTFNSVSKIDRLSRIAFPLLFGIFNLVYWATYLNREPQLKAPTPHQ
Chain of GABA-A receptor; alpha-1/beta-2/gamma-2 (P63138 whole entry): as the sequence (P63138 whole entry) above
Chain of GABA A receptor alpha-5/beta-3/gamma-2 (P18508 whole entry): as the sequence (P18508 whole entry) above
Chain of GABA A receptor alpha-5/beta-3/gamma-2 (P19969 whole entry): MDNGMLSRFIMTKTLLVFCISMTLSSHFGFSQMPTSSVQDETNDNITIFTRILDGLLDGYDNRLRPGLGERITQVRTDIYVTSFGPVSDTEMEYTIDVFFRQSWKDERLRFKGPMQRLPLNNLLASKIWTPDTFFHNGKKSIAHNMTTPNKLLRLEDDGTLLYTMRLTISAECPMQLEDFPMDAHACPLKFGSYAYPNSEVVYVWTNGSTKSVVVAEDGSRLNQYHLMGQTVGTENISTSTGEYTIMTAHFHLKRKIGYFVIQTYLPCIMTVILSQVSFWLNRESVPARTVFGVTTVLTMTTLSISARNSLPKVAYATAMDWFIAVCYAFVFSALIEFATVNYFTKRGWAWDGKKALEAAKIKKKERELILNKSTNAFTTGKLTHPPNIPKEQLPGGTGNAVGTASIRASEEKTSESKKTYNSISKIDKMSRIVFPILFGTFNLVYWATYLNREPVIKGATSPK
Chain of GABA A receptor alpha-5/beta-3/gamma-2 (P63079 whole entry): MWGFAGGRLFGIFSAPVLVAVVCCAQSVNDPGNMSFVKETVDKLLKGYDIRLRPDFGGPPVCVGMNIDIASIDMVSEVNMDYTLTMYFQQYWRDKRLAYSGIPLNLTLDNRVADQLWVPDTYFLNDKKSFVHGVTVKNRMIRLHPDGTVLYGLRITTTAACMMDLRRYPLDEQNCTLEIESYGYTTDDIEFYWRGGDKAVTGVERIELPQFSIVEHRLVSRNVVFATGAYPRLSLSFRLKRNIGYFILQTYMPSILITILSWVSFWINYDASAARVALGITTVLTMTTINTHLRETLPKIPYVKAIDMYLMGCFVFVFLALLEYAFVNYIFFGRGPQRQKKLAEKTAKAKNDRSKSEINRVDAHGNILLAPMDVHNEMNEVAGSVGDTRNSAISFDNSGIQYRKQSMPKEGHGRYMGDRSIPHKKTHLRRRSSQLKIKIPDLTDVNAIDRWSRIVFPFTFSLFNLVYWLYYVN

A word on the Ki: it is the equilibrium dissociation constant of an inhibitor or competing ligand from its target. `O=C(NCc1ccoc1)C(=O)c1c[nH]c2ccccc12` gave a Ki in test [1] of 447 nM.

In test [1], `O=C(NCc1cccs1)C(=O)c1c[nH]c2ccccc12` yielded a Ki of 285 nM.

For the molecule `O=C(NCc1ccco1)C(=O)c1c[nH]c2ccccc12`, in test [1], the affinity corresponds to a Ki of 324 nM.

A word on the inhibition: it is how much of the control response was suppressed. For `O=C(NCc1ccoc1)C(=O)c1c[nH]c2ccc([N+](=O)[O-])cc12`, the Ki in test [1] turned out to be 22 nM; in test [3], 56.6 nM; in test [4], 236 nM. The inhibition in test [2] worked out at 9%.

With `Cn1cccc1CNC(=O)C(=O)c1c[nH]c2ccc([N+](=O)[O-])cc12`, the Ki in test [1] amounted to 134 nM.

Regarding `O=C(NCc1cc[nH]c1)C(=O)c1c[nH]c2ccc([N+](=O)[O-])cc12`, the Ki in test [1] is 21 nM; in test [3], 9.2 nM; in test [4], 154 nM; in test [5], 1600 nM.

Regarding `O=C(NCc1cc2ccccc2[nH]1)C(=O)c1c[nH]c2ccc([N+](=O)[O-])cc12`, the Ki in test [1] was more than 10000 nM.

Take `O=C(NCc1ncc[nH]1)C(=O)c1c[nH]c2ccc([N+](=O)[O-])cc12`: the Ki in test [1] is more than 10000 nM.

Turning to `O=C(NCc1ccsc1)C(=O)c1c[nH]c2ccccc12`, the Ki in test [1] was 212 nM.

Take `O=C(NCc1cccs1)C(=O)c1c[nH]c2ccc([N+](=O)[O-])cc12`: the Ki in test [1] is 128 nM.

Turning to `O=C(NCc1ccc[nH]1)C(=O)c1c[nH]c2ccccc12`, the results for the Ki in test [1], in test [3] and in test [5] were 531 nM, 271 nM and 1500 nM, respectively. Besides, in test [6], the inhibition was 47%.

The molecule `Cc1ccc(CNC(=O)C(=O)c2c[nH]c3ccccc23)o1` registered a Ki in test [1] of 249 nM.

The molecule `O=C(NCc1ccncc1)C(=O)c1c[nH]c2ccccc12` came in with an inhibitory constant (Ki) in test [1] of 426 nM.

With `O=C(NCc1ccccn1)C(=O)c1c[nH]c2ccc([N+](=O)[O-])cc12`, in test [1], the Ki was found to be 439 nM.

Take `O=C(NCc1ncc[nH]1)C(=O)c1c[nH]c2ccccc12`: the affinity in test [1], expressed as Ki, was 1750 nM.

For `O=C(NCc1ccccn1)C(=O)c1c[nH]c2ccccc12`, the Ki in test [1] worked out at 6000 nM.

Consider `O=C(NCc1cc[nH]c1)C(=O)c1c[nH]c2ccccc12`, for which the Ki in test [1] turned out to be 204 nM; in test [3], 272 nM; in test [5], 681 nM. Also, in test [6], the inhibition is 46%.

In the case of `O=C(NCc1ccsc1)C(=O)c1c[nH]c2ccc([N+](=O)[O-])cc12`, in test [1], the Ki was 148 nM.

In test [1], `O=C(NCc1cc2ccccc2[nH]1)C(=O)c1c[nH]c2ccccc12` yielded a Ki of 1130 nM.

Regarding `O=C(NCc1ccco1)C(=O)c1c[nH]c2ccc([N+](=O)[O-])cc12`, the Ki worked out at 12.6 nM in test [1], 20 nM in test [3] and 155 nM in test [4]. Moreover, the inhibition in test [2] is 28%.

For `O=C(NCc1cccnc1)C(=O)c1c[nH]c2ccccc12`, the Ki in test [1] was found to be 105 nM.

Regarding `Cc1ccc(CNC(=O)C(=O)c2c[nH]c3ccc([N+](=O)[O-])cc23)o1`, in test [1], the Ki stood at 15.6 nM.

Molecule `O=C(NCc1cccnc1)C(=O)c1c[nH]c2ccc([N+](=O)[O-])cc12` had a Ki in test [1] of 483 nM.

In test [1], `O=C(NCc1ccncc1)C(=O)c1c[nH]c2ccc([N+](=O)[O-])cc12` showed a Ki of 770 nM.

On to `O=C(NCc1ccc[nH]1)C(=O)c1c[nH]c2ccc([N+](=O)[O-])cc12`, for which the Ki in test [1] was 33 nM; in test [3] it was 73.5 nM; in test [4] it was 585 nM. Also, in test [2], the inhibition amounted to 5%.

For `Cn1cccc1CNC(=O)C(=O)c1c[nH]c2ccccc12`, in test [1], the Ki stood at 4590 nM.

For the origin of these results see ChEMBL document CHEMBL1146100, “Refinement of the benzodiazepine receptor site topology by structure-activity relationships of new N-(heteroarylmethyl)indol-3-ylglyoxylamides” (J Med Chem, 2006).
